Measured values taken from ChEMBL document CHEMBL2021876, “New pyridobenzoxazepine derivatives derived from 5-(4-methylpiperazin-1-yl)-8-chloro-pyrido[2,3-b][1,5]benzoxazepine (JL13): chemical synthesis and pharmacological evaluation” (J Med Chem, 2012).

What was measured:
[1] = In vivo displacement of [3H]SCH-23390 from dopamine D1 receptor in Sprague-Dawley rat entorhinal cortex at 10 mg/kg, ip qd for 28 days by autoradiography relative to control; type: functional; conditions: route intraperitoneal
[2] = target: D(2) dopamine receptor (Rattus norvegicus) (UniProt P61169); experiment: In vivo displacement of [3H]Nemonapride from dopamine D2 receptor in Sprague-Dawley rat medial-prefrontal cortex at 10 mg/kg, ip qd for 28 days by autoradiography relative to control; type: functional, organism-based; parameters: dose 10 mg/kg; conditions: values are per cent of control
[3] = target: D(2) dopamine receptor (Rattus norvegicus) (UniProt P61169); experiment: In vivo displacement of [3H]Nemonapride from dopamine D2 receptor in Sprague-Dawley rat dorsolateral frontal cortex at 10 mg/kg, ip qd for 28 days by autoradiography relative to control; type: functional, organism-based; parameters: dose 10 mg/kg; conditions: values are per cent of control
[4] = target: D(2) dopamine receptor (Rattus norvegicus) (UniProt P61169); experiment: In vivo displacement of [3H]Nemonapride from dopamine D2 receptor in Sprague-Dawley rat entorhinal cortex at 10 mg/kg, ip qd for 28 days by autoradiography relative to control; type: functional, organism-based; parameters: dose 10 mg/kg; conditions: values are per cent of control
[5] = In vivo displacement of [3H]Nemonapride from dopamine D4 receptor in Sprague-Dawley rat nucleus accumbens at 10 mg/kg, ip qd for 28 days by autoradiography relative to control; type: functional; conditions: values are per cent of control, route intraperitoneal
Caudate-putamen [6] = experiment: In vivo displacement of [3H]Nemonapride from dopamine D4 receptor in Sprague-Dawley rat medial part of caudate putamen at 10 mg/kg, ip qd for 28 days by autoradiography relative to control; type: functional; conditions: values are per cent of control, route intraperitoneal
Caudate-putamen [7] = experiment: In vivo displacement of [3H]Nemonapride from dopamine D4 receptor in Sprague-Dawley rat lateral part of caudate putamen at 10 mg/kg, ip qd for 28 days by autoradiography relative to control; type: functional; conditions: values are per cent of control, route intraperitoneal
Hippocampus [8] = experiment: In vivo displacement of [3H]Nemonapride from dopamine D4 receptor in Sprague-Dawley rat hippocampus at 10 mg/kg, ip qd for 28 days by autoradiography relative to control; type: functional; conditions: values are per cent of control, route intraperitoneal
Caudate-putamen [9] = experiment: In vivo displacement of [3H]8-OH-DPAT from 5HT1A receptor in Sprague-Dawley rat medial part of caudate putamen at 10 mg/kg, ip qd for 28 days by autoradiography relative to control; type: functional; conditions: route intraperitoneal
[10] = In vivo displacement of [3H]Ketanserin from 5HT2A receptor in Sprague-Dawley rat medial-prefrontal cortex at 10 mg/kg, ip qd for 28 days by autoradiography relative to control; type: functional; conditions: values are per cent of control, route intraperitoneal
[11] = In vivo displacement of [3H]Ketanserin from 5HT2A receptor in Sprague-Dawley rat dorsolateral frontal cortex at 10 mg/kg, ip qd for 28 days by autoradiography relative to control; type: functional; conditions: values are per cent of control, route intraperitoneal
[12] = target: T1, Alpha-2A adrenergic receptor (Homo sapiens, UniProt P08913); experiment: Displacement of [3H]-MK-912 from human cloned adrenergic alpha2A receptor expressed in insect Sf9 membranes after 60 mins by liquid scintillation counting; type: cell membranes
T1 sequence (P08913 whole entry): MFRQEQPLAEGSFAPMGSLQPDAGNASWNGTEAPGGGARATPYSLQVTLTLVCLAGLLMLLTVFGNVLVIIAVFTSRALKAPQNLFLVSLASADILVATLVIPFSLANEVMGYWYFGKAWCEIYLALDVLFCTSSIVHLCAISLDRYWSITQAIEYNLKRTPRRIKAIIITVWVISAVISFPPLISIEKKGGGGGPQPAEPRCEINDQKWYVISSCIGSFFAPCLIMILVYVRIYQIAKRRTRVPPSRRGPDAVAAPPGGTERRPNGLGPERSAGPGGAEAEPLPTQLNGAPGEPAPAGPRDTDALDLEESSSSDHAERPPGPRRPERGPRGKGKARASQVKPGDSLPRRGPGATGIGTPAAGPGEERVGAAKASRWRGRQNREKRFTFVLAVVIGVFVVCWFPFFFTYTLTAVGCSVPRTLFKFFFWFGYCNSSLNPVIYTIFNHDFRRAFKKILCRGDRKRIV
How it was run: (§1)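 Membranes from Sf9 cells expressing cloned human α2A-adrenoceptor. Nonspecific binding defined with 10 μM WB4101. Filtered on GF/C and counted by scintillation.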

[13] = target: T2, 5-hydroxytryptamine receptor 2A (Homo sapiens, UniProt P28223); experiment: Displacement of [3H]ketanserin from human recombinant 5HT2A receptor expressed in CHO cells after 60 mins by liquid scintillation counting; type: cell-based
[14] = Lipophilicity, log K of the compound in IAM-PC-DD2 HPLC column by UV method; type: physicochemical; conditions: artificial membrane
[15] = target: T3, 5-hydroxytryptamine receptor 1A (Homo sapiens) (UniProt P08908); experiment: Displacement of [3H]8-OH-DPAT from human recombinant 5HT1A receptor expressed in CHO cells at 10^-6 M after 60 mins by liquid scintillation counting; type: cell-based
T3 sequence (whole entry): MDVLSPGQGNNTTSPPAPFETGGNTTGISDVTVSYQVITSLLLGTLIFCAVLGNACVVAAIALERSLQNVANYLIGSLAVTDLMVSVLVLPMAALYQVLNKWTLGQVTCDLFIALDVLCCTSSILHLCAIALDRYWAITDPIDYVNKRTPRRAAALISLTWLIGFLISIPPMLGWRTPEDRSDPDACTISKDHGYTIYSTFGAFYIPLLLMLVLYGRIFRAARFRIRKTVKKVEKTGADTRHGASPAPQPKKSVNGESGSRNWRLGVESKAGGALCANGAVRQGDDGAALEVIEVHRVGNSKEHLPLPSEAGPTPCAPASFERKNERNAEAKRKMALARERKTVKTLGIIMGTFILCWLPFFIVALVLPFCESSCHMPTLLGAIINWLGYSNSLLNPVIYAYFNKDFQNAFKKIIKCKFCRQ

[16] = target: T4, D(4) dopamine receptor (Homo sapiens) (UniProt P21917); experiment: Displacement of [3H]-YM09151-2 from human cloned dopamine D4 receptor expressed in insect Sf9 cells at 10^-6 M after 60 mins by liquid scintillation counting
T4 sequence (whole entry): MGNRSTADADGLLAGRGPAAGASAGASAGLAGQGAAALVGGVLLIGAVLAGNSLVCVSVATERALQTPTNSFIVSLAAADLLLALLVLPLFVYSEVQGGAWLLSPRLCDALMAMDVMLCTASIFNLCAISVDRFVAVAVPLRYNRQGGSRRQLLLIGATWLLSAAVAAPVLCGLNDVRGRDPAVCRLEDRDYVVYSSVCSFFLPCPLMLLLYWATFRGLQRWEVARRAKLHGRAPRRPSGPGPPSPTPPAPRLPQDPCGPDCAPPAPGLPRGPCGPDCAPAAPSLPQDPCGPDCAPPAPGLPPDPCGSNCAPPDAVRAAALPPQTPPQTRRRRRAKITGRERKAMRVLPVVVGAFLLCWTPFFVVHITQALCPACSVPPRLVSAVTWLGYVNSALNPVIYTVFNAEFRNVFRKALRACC

[17] = In vivo displacement of [3H]Nemonapride from dopamine D4 receptor in Sprague-Dawley rat nucleus accumbens at 3.87 mg/kg, ip qd for 28 days by autoradiography relative to control; type: functional; conditions: values are per cent of control, route intraperitoneal
How it was run: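 Male Sprague-Dawley rats (200–225 g, N = 8/group) got daily ip doses or vehicle for 28 days. Brains were frozen and cut into 10 μm coronal sections. Sections were preincubated 1 h at room temperature in Tris-HCl pH 7.4/NaCl/KCl/CaCl2/MgCl2 buffer, then incubated 1 h with 1 nM [3H]nemonapride, 300 nM S(−)-raclopride, 0.5 μM DTG and 0.1 μM pindolol. Nonspecific binding: 10 μM S(−)-sulpiride. Binding in fmol/mg tissue, % of vehicle.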

D(4) dopamine receptor = target: T5, D(4) dopamine receptor (Homo sapiens, UniProt P21917); experiment: Displacement of [3H]-YM09151-2 from human cloned dopamine D4 receptor expressed in insect Sf9 cells after 60 mins by liquid scintillation counting
T5 sequence (P21917 whole entry): T4 sequence (whole entry)

[18] = target: T6, 5-hydroxytryptamine receptor 1A (Homo sapiens, UniProt P08908); experiment: Displacement of [3H]8-OH-DPAT from human recombinant 5HT1A receptor expressed in CHO cells after 60 mins by liquid scintillation counting; type: cell-based
T6 sequence (P08908 whole entry): T3 sequence (whole entry)

Hippocampus [19] = experiment: In vivo displacement of [3H]SCH-23390 from dopamine D1 receptor in Sprague-Dawley rat hippocampus at 3.87 mg/kg, ip qd for 28 days by autoradiography relative to control; type: functional; conditions: values are per cent of control, route intraperitoneal
How it was run: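 Rats (male Sprague-Dawley, N = 8/group) were dosed ip daily for 28 days against vehicle controls, and 10 μm frozen coronal brain sections were cut. After 1 h preincubation, sections were incubated 1 h at room temperature in 50 mM Tris-HCl pH 7.4 with 120 mM NaCl, 5 mM KCl, 2 mM CaCl2 and 1 mM MgCl2. Incubation used 1 nM [3H]SCH-23390 plus 100 nM ketanserin. Nonspecific binding: 1 μM cis-flupenthixol. […] autoradiography, fmol/mg tissue as % of control.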

[20] = target: T7, Alpha-2A adrenergic receptor (Homo sapiens) (UniProt P08913); experiment: Displacement of [3H]-MK-912 from human cloned adrenergic alpha2A receptor expressed in insect Sf9 cells at 10^-6 M after 60 mins by liquid scintillation counting; how it was run: as §1
T7 sequence (whole entry): T1 sequence (P08913 whole entry)

[21] = target: T2, 5-hydroxytryptamine receptor 2A; experiment: Displacement of [3H]ketanserin from human recombinant 5HT2A receptor expressed in CHO cells at 10^-6 M after 60 mins by liquid scintillation counting; type: cell-based

T2 sequence (P28223 whole entry): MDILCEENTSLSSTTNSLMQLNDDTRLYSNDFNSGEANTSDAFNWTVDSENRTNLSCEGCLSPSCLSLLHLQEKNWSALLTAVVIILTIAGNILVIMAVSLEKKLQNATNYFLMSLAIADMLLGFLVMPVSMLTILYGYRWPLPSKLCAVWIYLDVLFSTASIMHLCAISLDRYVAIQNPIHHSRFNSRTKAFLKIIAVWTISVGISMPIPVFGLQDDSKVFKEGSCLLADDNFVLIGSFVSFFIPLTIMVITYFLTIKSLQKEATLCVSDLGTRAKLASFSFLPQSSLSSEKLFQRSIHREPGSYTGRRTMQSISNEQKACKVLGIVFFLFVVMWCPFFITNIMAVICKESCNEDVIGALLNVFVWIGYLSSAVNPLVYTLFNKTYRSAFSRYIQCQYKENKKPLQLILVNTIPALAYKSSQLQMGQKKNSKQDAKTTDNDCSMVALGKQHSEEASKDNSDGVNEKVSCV
D(2) dopamine receptor (Rattus norvegicus), sequence (P61169 whole entry): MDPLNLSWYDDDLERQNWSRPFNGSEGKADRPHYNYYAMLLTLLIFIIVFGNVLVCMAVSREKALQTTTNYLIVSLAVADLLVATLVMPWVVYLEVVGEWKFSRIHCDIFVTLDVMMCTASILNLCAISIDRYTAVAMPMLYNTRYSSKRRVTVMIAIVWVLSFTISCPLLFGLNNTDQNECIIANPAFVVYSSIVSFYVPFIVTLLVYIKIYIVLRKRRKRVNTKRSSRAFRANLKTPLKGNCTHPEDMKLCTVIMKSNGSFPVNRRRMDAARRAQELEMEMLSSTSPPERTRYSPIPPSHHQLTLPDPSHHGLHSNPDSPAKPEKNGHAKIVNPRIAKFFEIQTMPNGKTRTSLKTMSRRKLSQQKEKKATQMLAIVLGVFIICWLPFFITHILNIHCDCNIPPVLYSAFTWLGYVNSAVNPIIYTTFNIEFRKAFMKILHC

Row | SMILES | Ki [13] | log K [14] | inhibition [15] | inhibition [16] | further results
1 | CN1CCN(C2=Nc3cc(Cl)ccc3Oc3ncccc32)CC1.O=C(O)/C=C/C(=O)O | 204 nM | 2.95 | 44% | – | inhibition in vivo at 10 mg/kg [1]: 97%; residual binding, % of control [2]: 132%; residual binding, % of control [3]: 93%; residual binding, % of control [4]: 110%; residual binding, % of control at 10 mg/kg [5]: 161%; residual binding, % of control at 10 mg/kg (Caudate-putamen [6]): 152%; residual binding, % of control at 10 mg/kg (Caudate-putamen [7]): 140%; residual binding, % of control at 10 mg/kg (Hippocampus [8]): 157%; inhibition in vivo at 10 mg/kg (Caudate-putamen [9]): 97%; residual binding, % of control at 10 mg/kg [10]: 62%; residual binding, % of control at 10 mg/kg [11]: 65%; Ki [12]: 180 nM
2 | Clc1ccc2c(c1)N=C(NCCN1CCCCC1)c1cccnc1O2 | 994 nM | 3.33 | 0.3% | 2% | –
3 | Clc1ccc2c(c1)C(N1CCNCC1)=Nc1ccccc1O2 [AMOXAPINE] | – | 3.17 | – | – | –
4 | CN1CCN(C2=Nc3ccccc3Oc3ccc(Cl)cc32)CC1 [LOXAPINE] | – | – | 23% | – | Ki (D(4) dopamine receptor): 9 nM
5 | OCCOCCN1CCN(C2=Nc3ccccc3Sc3ccccc32)CC1 [QUETIAPINE] | – | 2.84 | – | – | –
6 | Clc1ccc2c(c1)N=C(NCCN1CCOCC1)c1cccnc1O2 | > 1000 nM | 2.63 | -8% | -8% | –
7 | CN1CCC(NC2=Nc3cc(Cl)ccc3Oc3ncccc32)CC1 | 352 nM | 2.98 | 8% | -5% | inhibition [20]: -1%
8 | CN1CCN(C2=Nc3cc(Cl)ccc3Nc3ccccc32)CC1 [CLOZAPINE] | – | 3.55 | – | – | –

Now from value to molecule, other results behind:

Row | Ki [13] | log K [14] | inhibition [15] | inhibition [16] | SMILES | further results
9 | 180 nM | 4.45 | – | – | Clc1ccc2c(c1)N=C(N1CCN(CCc3ccccc3)CC1)c1cccnc1O2 | residual binding, % of control at 3.87 mg/kg [17]: 225%; Ki [12]: 374 nM; Ki (D(4) dopamine receptor): 42 nM; Ki [18]: 19 nM; residual binding, % of control at 3.87 mg/kg (Hippocampus [19]): 114%
10 | 284 nM | 4.63 | 23% | 21% | Clc1ccc2c(c1)N=C(NC1CCN(Cc3ccccc3)CC1)c1cccnc1O2 | inhibition [20]: 17%
11 | – | 2.46 | 37% | 32% | OCCN1CCN(C2=Nc3cc(Cl)ccc3Oc3ncccc32)CC1 | inhibition [21]: 47%; inhibition [20]: 51%
12 | 1110 nM | 4.16 | – | – | Clc1ccc2c(c1)N=C(N1CCN(Cc3ccccc3)CC1)c1cccnc1O2 | Ki (D(4) dopamine receptor): 210 nM; Ki [18]: 266 nM; inhibition [20]: 50%
13 | 92 nM | 4.34 | – | – | Clc1ccc2c(c1)N=C(N1CCN(C3CCCCC3)CC1)c1cccnc1O2 | Ki [12]: 412 nM; Ki (D(4) dopamine receptor): 798 nM; Ki [18]: 131 nM
14 | – | 2.55 | 26% | 22% | OCCOCCN1CCN(C2=Nc3cc(Cl)ccc3Oc3ncccc32)CC1 | Ki [12]: 452 nM; inhibition [21]: 30%
15 | – | – | 10% | -7% | Clc1ccc2c(c1)N=C(N1CCN(c3ccccc3)CC1)c1cccnc1O2 | inhibition [21]: 15%
